Seven molecules from ChEMBL document CHEMBL4118216, “Adamantyl thioureas as soluble epoxide hydrolase inhibitors” (Bioorg Med Chem Lett, 2018) can be followed below.

Data set [1] has as its target T1, Bifunctional epoxide hydrolase 2 (Rattus norvegicus, UniProt P80299).
T1 sequence (P80299 whole entry): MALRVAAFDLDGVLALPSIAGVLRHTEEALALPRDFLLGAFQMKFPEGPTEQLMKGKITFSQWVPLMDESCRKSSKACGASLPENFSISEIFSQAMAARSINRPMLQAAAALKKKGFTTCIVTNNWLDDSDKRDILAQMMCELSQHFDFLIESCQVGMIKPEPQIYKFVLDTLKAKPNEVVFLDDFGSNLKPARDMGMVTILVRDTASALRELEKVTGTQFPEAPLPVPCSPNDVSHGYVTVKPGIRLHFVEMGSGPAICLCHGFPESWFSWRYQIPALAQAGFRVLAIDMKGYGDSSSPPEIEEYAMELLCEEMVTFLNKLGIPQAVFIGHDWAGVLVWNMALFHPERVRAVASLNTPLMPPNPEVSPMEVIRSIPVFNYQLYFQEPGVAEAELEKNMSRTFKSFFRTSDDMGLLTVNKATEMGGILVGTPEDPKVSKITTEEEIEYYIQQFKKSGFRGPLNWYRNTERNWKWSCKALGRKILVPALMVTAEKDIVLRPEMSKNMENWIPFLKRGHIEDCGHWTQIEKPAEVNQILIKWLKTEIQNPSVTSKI
Briefly: Inhibition of rat sEH using CMNPC as substrate preincubated for 5 mins followed by substrate addition measured for 10 mins by fluorescent based assay. The method, boiled down: (§1)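 Kinetic fluorescent assay giving IC50 values; each value is the mean of three separate experiments.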

Data set [2] deals with T2, Bifunctional epoxide hydrolase 2 (Mus musculus, UniProt P34914).
T2 sequence (P34914 whole entry): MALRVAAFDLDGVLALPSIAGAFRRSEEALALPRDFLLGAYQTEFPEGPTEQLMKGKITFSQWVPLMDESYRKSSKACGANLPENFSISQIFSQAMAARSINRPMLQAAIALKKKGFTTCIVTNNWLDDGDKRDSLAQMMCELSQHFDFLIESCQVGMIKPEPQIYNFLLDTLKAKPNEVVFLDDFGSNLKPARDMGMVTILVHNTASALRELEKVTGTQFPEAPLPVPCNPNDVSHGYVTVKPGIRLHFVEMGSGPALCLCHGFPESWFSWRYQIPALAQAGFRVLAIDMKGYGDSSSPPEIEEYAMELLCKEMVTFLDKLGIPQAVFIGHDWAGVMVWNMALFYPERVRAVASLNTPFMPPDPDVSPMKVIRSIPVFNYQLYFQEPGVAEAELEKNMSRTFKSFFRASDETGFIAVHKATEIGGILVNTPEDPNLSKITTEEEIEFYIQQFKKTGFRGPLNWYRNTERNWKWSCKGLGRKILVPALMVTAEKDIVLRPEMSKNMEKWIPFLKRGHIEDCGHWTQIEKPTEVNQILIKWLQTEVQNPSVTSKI
Briefly: Inhibition of recombinant mouse sEH expressed in baculovirus expression system using CMNPC as substrate preincubated for 5 mins followed by substrate addition measured for 10 mins by fluorescent based assay. An outline of the steps:
as §1

Data set [3] in a line: Aqueous solubility of the compound in 0.1 M sodium phosphate buffer at pH 7.4. It is filed as physicochemical. An outline of the steps: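 Solubility determined in 0.1 M sodium phosphate buffer, pH 7.4, with 1% DMSO present.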
The target of data set [4] is T3, Bifunctional epoxide hydrolase 2 (Homo sapiens, UniProt P34913).
T3 sequence (P34913 whole entry): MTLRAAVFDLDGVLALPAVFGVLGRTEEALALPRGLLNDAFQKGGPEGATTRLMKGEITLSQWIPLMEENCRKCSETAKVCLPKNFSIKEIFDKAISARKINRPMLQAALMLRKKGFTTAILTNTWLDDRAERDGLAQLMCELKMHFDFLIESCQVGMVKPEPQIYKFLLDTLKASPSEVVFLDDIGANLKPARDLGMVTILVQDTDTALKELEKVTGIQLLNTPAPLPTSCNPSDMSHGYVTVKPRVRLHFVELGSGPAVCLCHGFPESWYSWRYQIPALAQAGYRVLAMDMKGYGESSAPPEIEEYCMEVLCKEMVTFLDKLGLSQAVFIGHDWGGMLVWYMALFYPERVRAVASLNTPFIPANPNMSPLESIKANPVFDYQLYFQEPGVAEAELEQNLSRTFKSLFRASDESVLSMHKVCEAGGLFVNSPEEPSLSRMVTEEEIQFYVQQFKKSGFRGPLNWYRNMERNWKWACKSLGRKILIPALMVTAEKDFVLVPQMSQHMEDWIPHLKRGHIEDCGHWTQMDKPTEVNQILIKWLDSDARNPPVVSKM
Briefly: Inhibition of recombinant human sEH expressed in baculovirus expression system using CMNPC as substrate preincubated for 5 mins followed by substrate addition measured for 10 mins by fluorescent based assay. The method, boiled down: as §1

Converted amounts (≈) assume the structure as drawn.

`S=C(NCCc1ccccc1)NC1C2CC3CC(C2)CC1C3` (stereo not drawn): the IC50 in data set [1] was 78.3 nM; in data set [2], 108 nM; in data set [4], 8.2 nM. The solubility in data set [3] was 20 to 30 µM (≈ 6.29 to 9.43 µg/mL).

Regarding `S=C(NCCCNC(=S)NC12CC3CC(CC(C3)C1)C2)NC12CC3CC(CC(C3)C1)C2`, the results for the IC50 in data set [1], in data set [2] and in data set [4] were 43.3 nM, 74.9 nM and 97.6 nM, respectively. In addition, the solubility in data set [3] is 90 to 100 µM (≈ 41.5 to 46.1 µg/mL).

Turning to `S=C(NCCCCCCCNC(=S)NC12CC3CC(CC(C3)C1)C2)NC12CC3CC(CC(C3)C1)C2`, the IC50 in data set [1] stood at 35.3 nM; in data set [2], 47.3 nM; in data set [4], 7.2 nM. The molecule further returned a solubility in data set [3] of 70 to 80 µM (≈ 36.2 to 41.3 µg/mL).

`S=C(NCCCCCCCCNC(=S)NC12CC3CC(CC(C3)C1)C2)NC12CC3CC(CC(C3)C1)C2`: the IC50 in data set [1] was found to be 374 nM; in data set [2] it was 1170 nM; in data set [4] it was 9.8 nM. This molecule came in with a solubility in data set [3] of 40 to 50 µM (≈ 21.2 to 26.5 µg/mL).

`S=C(Nc1ccccc1)NC1C2CC3CC(C2)CC1C3` (stereo not drawn): the IC50 in data set [1] worked out at 356 nM; in data set [2], 408 nM; in data set [4], 229 nM. Besides, in data set [3], the solubility is 70 to 80 µM (≈ 20.1 to 22.9 µg/mL).

For `S=C(NCc1ccccc1)NC1C2CC3CC(C2)CC1C3` (stereo not drawn), the IC50 came out at 60.3 nM in data set [1], 61 nM in data set [2] and 34 nM in data set [4]. For the same molecule, the solubility in data set [3] was 65 to 75 µM (≈ 19.5 to 22.5 µg/mL).

Consider `S=C(NCCCCCCNC(=S)NC12CC3CC(CC(C3)C1)C2)NC12CC3CC(CC(C3)C1)C2`, for which the results for the concentration for half-maximal inhibition (IC50) in data set [1], in data set [2] and in data set [4] were 61.6 nM, 50.6 nM and 7.7 nM, respectively. In data set [3], this molecule displayed a solubility of 70 to 80 µM (≈ 35.2 to 40.2 µg/mL).

A word on the IC50: it is the concentration that inhibits the measured activity by half. A word on the solubility: it is the dissolved amount per volume that the medium holds. A lower solubility goes with a poorly soluble substance.
